Assay outcomes: PubChem BioAssay, several laboratories
PAFAH1B2 inh: PAFAH1B2 enzyme inhibitors, primary screen, biochemical, fluorescence polarization, human; Platelet-activating factor acetylhydrolase IB subunit alpha2 (Homo sapiens), P68402; recombinant PAFAH1B2, FP-rhodamine activity probe; inhibition, % at 3.39 µM; 340,000 compounds, 1.2% hits; AID 492953, 2010;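 active = inhibition above the mean of all tested compounds plus 3 SD, cut at about 24% in these data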
GRIN3A LBD mod: binders of NR3A ligand-binding domain, primary screen, biophysical, differential scanning fluorimetry, uHTS; Glutamate receptor ionotropic, NMDA 3A (GRIN3A) ligand-binding domain; NR3A LBD differential scanning fluorimetry, Tm shift; 0% = protein alone, 100% = glycine-bound protein; Tm shift relative to glycine control, % at 25 µM; 340,000 compounds, 2.5% hits; AID 1259313, 2017;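 active = melting temperature shift of at least 10% of the positive control shift, at one fixed dose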
PAFAH2 inh: PAFAH2 enzyme inhibitors, primary screen, biochemical, fluorescence polarization, human; Platelet-activating factor acetylhydrolase 2, cytoplasmic (Homo sapiens), Q99487; recombinant PAFAH2, FP-rhodamine activity probe; inhibition, % at 3.39 µM; 340,000 compounds, 0.99% hits; AID 492956, 2010;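 active = inhibition above the mean over all tested compounds plus 3 SD, cut at about 30% in these data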;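 also: inhibitors block probe labeling of enzyme so polarization drops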
pPAFAH FP inh: pPAFAH enzyme inhibitors, primary screen, biochemical, fluorescence polarization, human; recombinant pPAFAH, FP-rhodamine probe fluorescence polarization; inhibition, % at 3.39 µM; 330,000 compounds, 1.5% hits; AID 463082, 2010;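 active = inhibition above the mean inhibition across the screen plus 3 SD, cut at about 25% in these data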;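 also: inhibitors block binding of the rhodamine activity-based probe so polarization drops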
Target sequence (Q13093 whole entry, looked up): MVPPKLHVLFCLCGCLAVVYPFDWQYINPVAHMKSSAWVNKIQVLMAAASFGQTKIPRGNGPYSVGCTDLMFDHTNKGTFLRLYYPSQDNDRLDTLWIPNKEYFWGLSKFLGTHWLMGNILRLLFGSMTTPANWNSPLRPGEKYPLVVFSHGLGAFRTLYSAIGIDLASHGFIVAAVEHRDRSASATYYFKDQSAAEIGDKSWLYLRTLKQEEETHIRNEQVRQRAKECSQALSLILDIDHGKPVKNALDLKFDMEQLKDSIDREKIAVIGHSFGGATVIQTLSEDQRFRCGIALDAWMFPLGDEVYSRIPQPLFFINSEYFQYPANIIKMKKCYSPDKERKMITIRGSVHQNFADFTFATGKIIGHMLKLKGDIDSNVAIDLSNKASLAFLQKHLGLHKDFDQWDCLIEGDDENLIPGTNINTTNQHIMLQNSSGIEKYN
PAFAH1B3 inh: PAFAH1B3 enzyme inhibitors, primary screen, biochemical, fluorescence polarization, human; Platelet-activating factor acetylhydrolase IB subunit alpha1 (Homo sapiens), Q15102; recombinant PAFAH1B3, FP-rhodamine probe; inhibition, % at 3.39 µM; 340,000 compounds, 0.28% hits;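 active = inhibition above the screen-wide average of all tested compounds plus 3 SD, cut at about 25% in these data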
UCH37 inh: inhibitors of human UCH37 deubiquitinase, primary screen, biochemical, Ub-AMC cleavage, fluorescence; purified proteasome/UCH37; inhibition, % (test concentration not listed); 330,000 compounds, 0.33% hits; Ubiquitin carboxyl-terminal hydrolase isozyme L5 (Homo sapiens), Q9Y5K5;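 active = mean inhibition over replicate wells above about 20%, limit read from the data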
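Material: Human UCH37 enzyme supplied as purified proteasome complex | Schedule: 30 min preincubation with enzyme, 25 min cleavage at room temperature | Detection: AMC fluorescence 355/460 nm | Measure: % inhibition of Ub-AMC cleavage fluorescence | Controls: Wells without proteasome as full block, compound-free enzyme plus substrate as uninhibited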
PAFAH2 FP conf: PAFAH2 enzyme inhibitors, confirmation, biochemical, fluorescence polarization, human | inhibition, % at 3.39 µM | recombinant PAFAH2, FP-rhodamine activity probe | 2,300 compounds, 65% hits | shares compounds with PAFAH2 inh;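 active = mean inhibition over three repeats above a set limit taken from the earlier primary screen, cut at about 30% in these data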;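 also: inhibitor blocks binding of rhodamine activity probe so polarization falls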
Hits are given with their value; n = inactive; x = not tested or not shown. Most compounds without a hit are left out; they make up all but 4.8% or so of the library.

SMILES	PAFAH1B2 inh	GRIN3A LBD mod	PAFAH2 inh	pPAFAH FP inh	PAFAH1B3 inh	UCH37 inh	PAFAH2 FP conf
CCOc1cc(C=N/N=C2/NC(=O)C(CC(=O)O)S2)ccc1OCc1ccc(Cl)cc1 (centres undefined)	x	x	x	x	x	n	x
CC(=O)c1ccc(Sc2nnnn2-c2ccccc2)c([N+](=O)[O-])c1	n	n	n	n	n	n	x
C/C(=N/OC(=O)c1ccc(C)cc1)c1cccs1	n	n	69.5	n	n	x	51.5
O=C(COC(=O)Cn1cc(C(F)(F)F)ccc1=O)Nc1ccccc1	n	n	68	n	n	n	60
CC1=NOC(=O)/C1=C\c1ccc(-c2ccccc2Br)o1	n	n	44	x	n	n	n
CNC(=S)Nc1ccc(N2CCCC2)c(S(=O)(=O)Nc2ccc(OC)cc2)c1	n	n	n	n	n	n	x
O=C(COC(=O)C1CC1)Nc1ccc2c(c1)OCO2	n	n	67.4	n	n	n	54.3
Nc1nnnn1N=Cc1ccco1	x	x	x	x	x	n	x
COc1ccc(-n2nc(N)c3c(=O)oc(N(C)C)nc32)cc1	n	n	53.6	n	n	n	45.4
O=C(NN=CCCc1ccccc1)C1CCCCC1	x	x	x	x	x	n	x
O=C(OCc1ccccc1)c1ccc(NCc2cc(O)ccc2O)cc1	n	n	72	x	n	x	57
O=C(NNC(=O)C12CC3CC(CC(C3)C1)C2)c1ccccn1	n	n	36.7	n	n	n	n
O=C1N(c2ccc3c(c2)OCCO3)C(c2ccccc2)C1(F)F (centres undefined)	n	n	100.9	n	n	n	n
CC1CCCC(NC(=O)COC(=O)c2ccc(Cl)nc2)C1C (centres undefined)	n	n	33	n	n	n	n
Nc1cccc2c1C(=O)N(Cc1cccc(Cl)c1)C2=O	n	n	n	n	n	n	x
CCOP(=O)(OCC)C(NC(=O)Nc1ccc(Cl)c(Cl)c1)c1ccccc1 (centres undefined)	n	n	n	n	n	n	x
CC1(O)C(=O)C=C2C=C(C3CC3)OC=C2C1=O (centres undefined)	x	x	x	n	x	x	x
Cn1c(-c2ccccc2)c(C=NNC(=O)c2ccc(O)cc2)c2ccccc21	x	x	x	x	x	n	x
Nc1ccc(NC(=O)c2ccc(C(=O)Nc3ccc(N)cc3)cc2)cc1	n	n	n	n	n	x	x
C=CCON=C(C)c1c(O)c(C)c(-c2ccccc2)n(-c2ccccc2)c1=O	x	x	x	x	x	n	x
C/C(=N/Nc1ccnc2cc(Cl)ccc12)c1ccc(N)cc1	n	n	n	n	n	x	x
O=C(OCc1cn(-c2ccc(Cl)cc2)nn1)c1ccccc1	n	n	69	n	n	n	69
O=C(COC(=O)/C=C/c1ccc(F)cc1)NCc1cccs1	n	n	62	n	n	n	47
O=C(CSc1nnc(SCc2ccccc2)s1)NN=Cc1ccc(C(=O)O)cc1	x	x	x	x	x	n	x
O=C(NN=Cc1cc([N+](=O)[O-])cc([N+](=O)[O-])c1O)/C(=C\c1cccs1)NC(=O)c1ccccc1	x	x	x	x	x	n	x
SMILES	PAFAH1B2 inh	GRIN3A LBD mod	PAFAH2 inh	pPAFAH FP inh	PAFAH1B3 inh	UCH37 inh	PAFAH2 FP conf
Fc1ccc(NC(=S)Nc2ccccc2OC(F)F)cc1Cl	n	n	n	n	n	n	x
Nc1cc(Cl)ccc1C(=O)OCC(=O)NC1CCCCC1	n	n	32.6	n	n	n	30.8
Cc1ccc(C(=O)OCc2nnc(-c3ccccc3)o2)s1	n	n	80.8	n	n	n	72.7
CCN(CC)S(=O)(=O)c1ccc(C)c(NC(=O)COC(=O)c2ccc(C)c(S(=O)(=O)N3CCOCC3)c2)c1	n	n	80.8	n	n	n	60.9
CCN(CC)S(=O)(=O)c1ccc(C)c(NC(=O)COC(=O)C=C(C)C)c1	n	n	33.0	n	n	n	47.6
CC(=O)c1c(C)[nH]c(C(=O)OCC(=O)Nc2ccccc2Cl)c1C	n	n	32.9	n	n	n	n
CCOCC(=O)Nc1nc2ccc(OC)cc2s1	n	n	n	n	n	n	x
